Reference: ChEMBL document CHEMBL1156936, “2,3-Diamino acid modifying 3S-tetrahydroisoquinoline-3-carboxylic acids: leading to a class of novel agents with highly unfolded conformation, selective in vitro anti-platelet aggregation and potent in vivo anti-thrombotic activity” (Bioorg Med Chem, 2010)
Square brackets hold non-standard residues; d marks the D form. Peptide text beside a SMILES is read from it. Tic = O=C(O)[C@@H]1Cc2ccccc2CN1

Key:
[1] = test system: Platelet; test: Inhibition of adenosine diphosphate-induced pig platelet aggregation measured for 5 mins; type: functional, cell-based; settings: Sus scrofa
[2] = test system: Platelet; test: Inhibition of arachidonic acid-induced pig platelet aggregation measured for 5 mins; type: functional, cell-based; settings: Sus scrofa
[3] = test system: Platelet; test: Inhibition of platelet activating factor-induced pig platelet aggregation measured for 5 mins; type: functional, cell-based; settings: Sus scrofa
[4] = test system: Platelet; test: Inhibition of thrombin-induced pig platelet aggregation measured for 5 mins; type: functional, cell-based; settings: Sus scrofa
How it was run: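 Pig blood spun at 1000g for 10 min to give PRP and at 1500g for 10 min to give PPP. Platelets adjusted to 2×10⁸/ml with autologous PPP, and 0.5 ml is pre-mixed with NS or drug at six tenfold-spaced final concentrations. After baseline the agonist is added (thrombin final 0.1 U/ml). Optical aggregation is read at 37 °C for 5 min. Peak height is taken as maximal aggregation, and % inhibition is calculated against NS. Run in sextuplicate; IC50 from the concentration–inhibition curve.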

[5] = test system: Rattus norvegicus; test: Antithrombotic activity in Wistar rat assessed as reduction of thrombus weight at 30 nmol/kg, iv; type: functional
How it was run: (§1)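 Male Wistar rats (250–300 g) with an arteriovenous shunt: a polyethylene tube holding a thread joins the right carotid artery to the left jugular vein. Heparin sodium is injected through the tube, then vehicle (NS) or drug dissolved in NS and kept on ice. Blood flows for 15 min, and the wet thrombus on the thread is weighed. Analysis by ANOVA.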

[6] = test system: Rattus norvegicus; test: Antithrombotic activity in iv dosed Wistar rat assessed as reduction of thrombus weight; type: functional, organism-based; how it was run: as §1
[7] = test system: Rattus norvegicus; test: Antithrombotic activity in Wistar rat assessed as reduction of thrombus weight at 3 nmol/kg, iv; type: functional; how it was run: as §1
[8] = test system: Rattus norvegicus; test: Antithrombotic activity in Wistar rat assessed as reduction of thrombus weight at 0.3 nmol/kg, iv; type: functional; how it was run: as §1
[9] = test system: Rattus norvegicus; test: Antithrombotic activity in Wistar rat assessed as reduction of thrombus weight at 30 nmol/kg, po; type: functional
How it was run: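 Drug in NS (or NS alone, 0.6 ml) is given orally to male Wistar rats (250–300 g), then pentobarbital sodium 80.0 mg/kg ip. Thirty min later the right carotid artery and left jugular vein are exposed and joined by a heparinized thread-containing shunt. Blood flows for 15 min, and the wet thrombus is weighed. n=12; analysis by ANOVA.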

[10] = test system: Rattus norvegicus; test: Antithrombotic activity in Wistar rat assessed as reduction of thrombus weight at 0.03 nmol/kg, iv; type: functional; how it was run: as §1
[11] = test system: Rattus norvegicus; test: Antithrombotic activity in Wistar rat assessed as reduction of thrombus weight at 165 umol/kg, iv; type: functional; how it was run: as §1
[12] = test system: Rattus norvegicus; test: Antithrombotic activity in Wistar rat assessed as reduction of thrombus weight at 15 umol/kg, iv; type: functional; how it was run: as §1

IC50 [1] [nM] | IC50 [2] [nM] | IC50 [3] [nM] | IC50 [4] [nM] | Compound | Activity [5] [mg] | Activity [6] | Activity [7] [mg] | Activity [8] [mg] | Activity [9] [mg] | Activity [10] [mg] | Activity [11] [mg] | Activity [12] [mg]
3.42 | 8.19 | 4.91 | 9.99 | CSCC[C@H](NC(=O)[C@@H]1Cc2ccccc2CN1C(=O)[C@@H](N)CCSC)C(=O)O (H-Met-[Tic]-Met-OH) | 19.36 |  |  |  |  |  |  | 
2.89 | 10 | 4.14 | 10.8 | C[C@@H](O)[C@H](N)C(=O)N1Cc2ccccc2C[C@H]1C(=O)N[C@H](C(=O)O)[C@@H](C)O (H-Thr-[Tic]-Thr-OH) | 14.32 | Dose-dependent effect | 20.95 | 28.63 | 17.53 |  |  | 
2.89 | 8.92 | 5.64 | 11.3 | CC[C@H](C)[C@H](N)C(=O)N1Cc2ccccc2C[C@H]1C(=O)N[C@H](C(=O)O)[C@@H](C)CC (H-Ile-[Tic]-Ile-OH) | 24.3 |  |  |  |  |  |  | 
3.48 | 9.55 | 4.37 | 11.1 | N[C@@H](CC(=O)O)C(=O)N1Cc2ccccc2C[C@H]1C(=O)N[C@@H](CC(=O)O)C(=O)O (H-Asp-[Tic]-Asp-OH) | 20.49 |  |  |  |  |  |  | 
2.44 | 7.95 | 5.15 | 10.6 | NCC(=O)N1Cc2ccccc2C[C@H]1C(=O)NCC(=O)O (H-Gly-[Tic]-Gly-OH) | 25.2 |  |  |  |  |  |  | 
3.15 | 9.17 | 6.07 | 9.87 | N=C(N)NCCC[C@H](NC(=O)[C@@H]1Cc2ccccc2CN1C(=O)[C@@H](N)CCCNC(=N)N)C(=O)O (H-Arg-[Tic]-Arg-OH) | 10.61 | Dose-dependent effect | 16.29 |  | 15.15 | 19.71 |  | 
2.23 | 7.84 | 4.92 | 8.87 | N[C@@H](Cc1ccccc1)C(=O)N1Cc2ccccc2C[C@H]1C(=O)N[C@@H](Cc1ccccc1)C(=O)O (H-Phe-[Tic]-Phe-OH) | 22.51 |  |  |  |  |  |  | 
2.55 | 8.37 | 5.72 | 9.13 | NC(=O)CC[C@H](NC(=O)[C@@H]1Cc2ccccc2CN1C(=O)[C@@H](N)CCC(N)=O)C(=O)O (H-Gln-[Tic]-Gln-OH) | 18.13 |  |  |  | 18.23 |  |  | 
3.73 | 9.64 | 5.67 | 8.98 | NCCCC[C@H](NC(=O)[C@@H]1Cc2ccccc2CN1C(=O)[C@@H](N)CCCCN)C(=O)O (H-Lys-[Tic]-Lys-OH) | 18.65 |  |  |  | 19.72 |  |  | 
3.26 | 8.18 | 6.32 | 9.64 | N[C@@H](CS)C(=O)N1Cc2ccccc2C[C@H]1C(=O)N[C@@H](CS)C(=O)O (H-Cys-[Tic]-Cys-OH) | 19.35 |  |  |  |  |  |  | 
2.57 | 8.17 | 5.03 | 10 | CC(C)C[C@H](NC(=O)[C@@H]1Cc2ccccc2CN1C(=O)[C@@H](N)CC(C)C)C(=O)O (H-Leu-[Tic]-Leu-OH) | 19.53 |  |  |  |  |  |  | 
2.57 | 9.08 | 5.87 | 9.25 | CC(C)[C@H](N)C(=O)N1Cc2ccccc2C[C@H]1C(=O)N[C@H](C(=O)O)C(C)C (H-Val-[Tic]-Val-OH) | 19.42 |  |  |  |  |  |  | 
2.17 | 7.99 | 5.36 | 10.2 | N[C@@H](CO)C(=O)N1Cc2ccccc2C[C@H]1C(=O)N[C@@H](CO)C(=O)O (H-Ser-[Tic]-Ser-OH) | 20.97 |  |  |  |  |  |  | 
2.19 | 9.86 | 4.19 | 10.3 | N[C@@H](CCC(=O)O)C(=O)N1Cc2ccccc2C[C@H]1C(=O)N[C@@H](CCC(=O)O)C(=O)O (H-Glu-[Tic]-Glu-OH) | 18.95 |  |  |  |  |  |  | 
2.36 | 8.73 | 5.6 | 9.48 | C[C@H](N)C(=O)N1Cc2ccccc2C[C@H]1C(=O)N[C@@H](C)C(=O)O | 17.12 | Dose-dependent effect | 23.35 | 29.77 | 18.89 |  |  | 
3.07 | 8.28 | 5.39 | 8.43 | NC(=O)C[C@H](NC(=O)[C@@H]1Cc2ccccc2CN1C(=O)[C@@H](N)CC(N)=O)C(=O)O (H-Asn-[Tic]-Asn-OH) | 17.95 |  |  |  | 16.88 |  |  | 
2.84 | 9.38 | 5.57 | 10 | N[C@@H](Cc1c[nH]cn1)C(=O)N1Cc2ccccc2C[C@H]1C(=O)N[C@@H](Cc1cnc[nH]1)C(=O)O (H-His-[Tic]-His-OH) | 20.91 |  |  |  |  |  |  | 
 |  |  |  | CC(=O)Oc1ccccc1C(=O)O [ASPIRIN] |  |  |  |  |  |  | 13.22 | 
 |  |  |  | O=C(O)[C@@H]1Cc2ccccc2CN1 |  |  |  |  |  |  |  | 21.52

Compound | IC50 [1] [nM] | IC50 [2] [nM] | IC50 [3] [nM] | IC50 [4] [nM] | Activity [5] [mg] | Activity [6] | Activity [7] [mg] | Activity [8] [mg] | Activity [9] [mg] | Activity [10] [mg] | Activity [11] [mg] | Activity [12] [mg]
N[C@@H](Cc1ccc(O)cc1)C(=O)N1Cc2ccccc2C[C@H]1C(=O)N[C@@H](Cc1ccc(O)cc1)C(=O)O (H-Tyr-[Tic]-Tyr-OH) | 2.58 | 8.83 | 4.52 | 9.84 | 18.79 |  |  |  |  |  |  | 
